Assay results as given in ChEMBL document CHEMBL2057141, “Imidazolopiperazines: lead optimization of the second-generation antimalarial agents” (J Med Chem, 2012).
pEC50, pIC50: −log10 of the molar value.

Columns and labels:
Plasmodium falciparum [1] = assay: Antimalarial activity against Plasmodium falciparum 3D7 after 72 hrs by SYBR green fluorescence assay; type: functional, organism-based; conditions: 3D7, 72 h
How it was run: (§1)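 P. falciparum grown in O+ erythrocytes, screened in medium without human serum plus 0.5% Albumax II. Twelve-point half-log dilutions up to 10 μM final. 0.3% parasitemia, 2.5% hematocrit; 72 h at 37 °C under low-oxygen gas. Lysis buffer with SYBR Green added, 24 h at 25 °C, fluorescence read at 485/530 nm.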

Plasmodium falciparum [2] = assay: Antimalarial activity against Plasmodium falciparum W2 after 72 hrs by SYBR green fluorescence assay; type: functional, organism-based; conditions: W2, 72 h; how it was run: as §1
[3] = Permeability of the compound by PAMPA; type: ADME
How it was run: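 PAMPA in 96-well filter plates. Permeated compound quantified by UV absorbance at 260–290 nm. Reported as percentage absorbed.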

Mus musculus [4] = assay: AUC (0 to 24 hrs) in Balb/c mouse at 5 mg/kg, iv; type: ADME, organism-based, Plasma; parameters: time < 24 hr, dose 5 mg/kg, route intravenous; conditions: in vivo
How it was run: (§2)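 Male Balb/c mice (n = 3 per group). Compound as a 2.5 mg/mL solution in PEG300/D5W 3:1, filtered. Given by lateral tail vein at 5 mg/kg (2 mL/kg) or orally at 20 mg/kg (8 mL/kg). Six serial 50 μL retro-orbital blood samples to 24 h, heparinized plasma. Plasma extracted with acetonitrile:methanol 3:1 with internal standard, LC-MS/MS. Noncompartmental analysis; F = AUCpo×dose_iv/AUCiv×dose_po.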

Mus musculus [5] = assay: AUC (0 to 24 hrs) in Balb/c mouse at 20 mg/kg, po; type: ADME, organism-based, Plasma; parameters: time < 24 hr, dose 20 mg/kg, route oral; conditions: in vivo; how it was run: as §2
Plasmodium berghei [6] = assay: Antimalarial activity against Plasmodium berghei ANKA expressing GFP infected in po dosed NMRI mouse assessed as reduction of parasite level in blood administered 24 hrs post infection measured after 72 hrs post infection by flow cytometry; type: functional
[7] = Metabolic stability in mouse liver microsomes assessed as hepatic extraction ratio by LC/MS/MS analysis in presence of CYP; type: ADME, Microsome
How it was run: (§3)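 Liver microsomes (human, mouse, rat). Compound depletion followed by LC/MS/MS. Loss of parent used to derive in vitro half-life and hepatic extraction ratio.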

[8] = Metabolic stability in rat liver microsomes assessed as hepatic extraction ratio by LC/MS/MS analysis in presence of CYP; type: ADME, Microsome; how it was run: as §3
[9] = Metabolic stability in human liver microsomes assessed as hepatic extraction ratio by LC/MS/MS analysis in presence of CYP; type: ADME, Microsome; how it was run: as §3
[10] = biological target: Voltage-gated inwardly rectifying potassium channel KCNH2 (Homo sapiens, UniProt Q12809); assay: Inhibition of human ERG channel expressed in CHO cells by patch clamp assay; type: cell-based
Sequence of Voltage-gated inwardly rectifying potassium channel KCNH2 (Q12809 whole entry): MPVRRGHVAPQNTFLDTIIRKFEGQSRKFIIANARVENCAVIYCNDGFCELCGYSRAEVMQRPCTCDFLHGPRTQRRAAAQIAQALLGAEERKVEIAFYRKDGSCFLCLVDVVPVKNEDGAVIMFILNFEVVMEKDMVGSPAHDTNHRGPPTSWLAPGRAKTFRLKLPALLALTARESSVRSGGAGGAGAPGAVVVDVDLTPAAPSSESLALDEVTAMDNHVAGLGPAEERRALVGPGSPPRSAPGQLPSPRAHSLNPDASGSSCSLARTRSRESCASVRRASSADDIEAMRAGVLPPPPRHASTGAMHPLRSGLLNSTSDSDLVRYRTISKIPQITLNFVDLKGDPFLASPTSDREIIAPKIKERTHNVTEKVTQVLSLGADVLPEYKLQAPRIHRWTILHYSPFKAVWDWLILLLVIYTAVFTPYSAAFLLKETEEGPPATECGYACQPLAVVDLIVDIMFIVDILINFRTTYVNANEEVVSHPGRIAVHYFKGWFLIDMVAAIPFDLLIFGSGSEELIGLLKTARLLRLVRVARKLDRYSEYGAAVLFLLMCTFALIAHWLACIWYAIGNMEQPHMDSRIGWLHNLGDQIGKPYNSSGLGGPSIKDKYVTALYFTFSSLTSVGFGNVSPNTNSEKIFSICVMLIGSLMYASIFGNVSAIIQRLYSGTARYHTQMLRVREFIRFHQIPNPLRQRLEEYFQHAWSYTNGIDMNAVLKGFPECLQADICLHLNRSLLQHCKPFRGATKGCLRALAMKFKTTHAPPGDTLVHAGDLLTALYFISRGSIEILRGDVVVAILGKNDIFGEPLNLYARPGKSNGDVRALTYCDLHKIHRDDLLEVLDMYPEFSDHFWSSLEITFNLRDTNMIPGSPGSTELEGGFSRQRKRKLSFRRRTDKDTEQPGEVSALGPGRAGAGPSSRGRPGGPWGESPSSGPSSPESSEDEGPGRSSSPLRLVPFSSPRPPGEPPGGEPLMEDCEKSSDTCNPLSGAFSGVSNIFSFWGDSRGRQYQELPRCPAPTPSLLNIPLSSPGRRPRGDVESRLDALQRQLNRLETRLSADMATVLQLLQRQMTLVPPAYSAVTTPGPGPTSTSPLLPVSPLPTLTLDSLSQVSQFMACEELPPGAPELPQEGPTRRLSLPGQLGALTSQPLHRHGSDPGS

[11] = Apparent permeability across apical to basolateral side in human Caco2 cells by LC/MS analysis; type: ADME, cell-based; conditions: Caco-2
How it was run: (§4)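 Caco-2 monolayers in 96-well format. Compound measured in apical and basolateral chambers by LC/MS, giving Papp in the A–B and B–A directions. Values reported in cm/s × 10⁶.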

[12] = Apparent permeability across basolateral to apical side in human Caco2 cells by LC/MS analysis; type: ADME, cell-based; conditions: Caco-2; how it was run: as §4
[13] = Volume of distribution in Balb/c mouse at 5 mg/kg, iv; type: ADME, organism-based; parameters: dose 5 mg/kg, route intravenous; conditions: in vivo; how it was run: as §2
[14] = Clearance in Balb/c mouse plasma at 5 mg/kg, iv; type: ADME, organism-based; parameters: dose 5 mg/kg, route intravenous; how it was run: as §2
[15] = Half life in Balb/c mouse at 5 mg/kg, iv; type: ADME, organism-based; parameters: dose 5 mg/kg, route intravenous; conditions: in vivo; how it was run: as §2
[16] = Cmax in Balb/c mouse at 20 mg/kg, po; type: ADME, organism-based; parameters: dose 20 mg/kg, route oral; conditions: in vivo; how it was run: as §2
[17] = Tmax in Balb/c mouse at 20 mg/kg, po; type: ADME, organism-based; parameters: dose 20 mg/kg, route oral; conditions: in vivo; how it was run: as §2
[18] = Half life in Balb/c mouse at 20 mg/kg, po; type: ADME, organism-based; parameters: dose 20 mg/kg, route oral; conditions: in vivo; how it was run: as §2
Mus musculus [19] = assay: Oral bioavailability in Balb/c mouse at 20 mg/kg; type: ADME, organism-based; conditions: in vivo; how it was run: as §2
Plasmodium berghei [20] = assay: Antimalarial activity against Plasmodium berghei ANKA expressing GFP infected in NMRI mouse assessed as reduction of parasite level in blood at 30 mg/kg, po administered 24 hrs post infection measured after 72 hrs post infection by flow cytometry; type: functional; parameters: scale not given: the % may be the effect or the level left
How it was run: (§5)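 Female NMRI mice (20–22 g, n=3) are infected i.v. with 2×10^7 P. berghei GFP ANKA-infected erythrocytes. Oral compound in 75% PEG300/25% D5W is given at 10 mL/kg, once at 24 h or daily at 24/48/72 h post-infection. Parasitemia is read by flow cytometry at 72 h (single dose) or 96 h (triple dose). Activity is % reduction of mean parasitemia versus untreated controls.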

Plasmodium berghei [21] = assay: Antimalarial activity against Plasmodium berghei ANKA expressing GFP infected in NMRI mouse assessed as reduction of parasite level in blood at 100 mg/kg, po administered 24 hrs post infection measured after 72 hrs post infection by flow cytometry; type: functional; parameters: scale not given: the % may be the effect or the level left; how it was run: as §5
Plasmodium berghei [22] = assay: Antimalarial activity against Plasmodium berghei ANKA expressing GFP infected in NMRI mouse assessed as reduction of parasite level in blood at 30 mg/kg, po administered 24 hrs post infection qd for 3 days measured after 96 hrs post infection by flow cytometry; type: functional; parameters: scale not given: the % may be the effect or the level left; how it was run: as §5
Plasmodium berghei [23] = assay: Antimalarial activity against Plasmodium berghei ANKA expressing GFP infected in NMRI mouse assessed as increase of mouse survival at 30 mg/kg, po administered 24 hrs post infection (reference value: 6 to 7 days); type: functional
Plasmodium berghei [24] = assay: Antimalarial activity against Plasmodium berghei ANKA expressing GFP infected in NMRI mouse assessed as increase of mouse survival at 100 mg/kg, po administered 24 hrs post infection (reference value: 6 to 7 days); type: functional
Plasmodium berghei [25] = assay: Antimalarial activity against Plasmodium berghei ANKA expressing GFP infected in NMRI mouse assessed as increase of mouse survival at 30 mg/kg, po administered 24 hrs post infection qd for 3 days (reference value: 6 to 7 days); type: functional
[26] = AUC (0 to 5 hrs) in Wistar rat at 10 mg/kg, po; type: ADME, organism-based; parameters: dose 10 mg/kg, route oral; conditions: plasma
[27] = Cmax in Wistar rat at 10 mg/kg, po; type: ADME, organism-based; parameters: dose 10 mg/kg, route oral; conditions: Wistar, in vivo
How it was run: (§6)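 Rat snapshot PK: two Wistar rats dosed orally at 10 mg/kg, formulated at 2.5 mg/mL in 75% PEG300/25% D5W. Blood (100 μL) taken at 0.5, 1, 3 and 5 h post dose. Plasma pooled by sampling time, then analysed by LC-MS/MS.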

Rattus norvegicus = assay: Dose normalized AUC (0 to 5 hrs) in Wistar rat at 10 mg/kg, po; type: ADME, organism-based; parameters: dose 10 mg/kg, route oral; conditions: in vivo; how it was run: as §6

SMILES: CC(C)(N)C(=O)N1CCn2c(nc(-c3ccc(F)cc3)c2Nc2ccc(F)cc2)C1
- pEC50 (Plasmodium falciparum [1]): 7.70
- pEC50 (Plasmodium falciparum [2]): 7.60
- permeability [3]: 81%
- AUC (Mus musculus [4]): 3.442 µM·h
- AUC (Mus musculus [5]): 17.894 µM·h

SMILES: CC(C)(N)C(=O)N1CCn2c(nc(-c3ccc(F)cc3)c2Nc2ccc(F)c(F)c2)C1
- ED99 (Plasmodium berghei [6]): 26.5 mg/kg

SMILES: NCC(=O)N1CCn2c(nc(-c3ccc(F)cc3)c2Nc2ccc(F)cc2)C1
- pEC50 (Plasmodium falciparum [1]): 7.62
- pEC50 (Plasmodium falciparum [2]): 7.64
- permeability [3]: 52%
- AUC (Mus musculus [4]): 1.072 µM·h
- AUC (Mus musculus [5]): 0.965 µM·h

SMILES: CC1(C)c2nc(-c3ccc(F)cc3)c(Nc3ccc(F)c(F)c3)n2CCN1C(=O)CN
- pEC50 (Plasmodium falciparum [1]): 8.40
- pEC50 (Plasmodium falciparum [2]): 8.30
- hepatic extraction ratio [7]: 0.46
- hepatic extraction ratio [8]: 0.69
- hepatic extraction ratio [9]: 0.53
- pIC50 [10]: < 4.52
- permeability [3]: 51.5%
- Papp A→B [11]: 0.61 ×10⁻⁶ cm/s
- Papp B→A [12]: 1.3 ×10⁻⁶ cm/s
- Vd [13]: 7.5 L/kg
- clearance [14]: 27.5 mL/min/kg
- half-life [15]: 5.5 h
- AUC (Mus musculus [4]): 7.062 µM·h
- Cmax [16]: 1720 nM
- Tmax [17]: 3 h
- half-life [18]: 5.21 h
- AUC (Mus musculus [5]): 21.058 µM·h
- F (Mus musculus [19]): 75%
- Activity (Plasmodium berghei [20]): 99%
- Activity (Plasmodium berghei [21]): 99.1%
- Activity (Plasmodium berghei [22]): 99.7%
- Survival (Plasmodium berghei [23]): 15 days
- Survival (Plasmodium berghei [24]): 16.7 days
- Survival (Plasmodium berghei [25]): 17 days
- AUC(0-t) at 4 h [26]: 0.367 µM·h
- Cmax [27]: 96.7 nM
- AUC/dose (Rattus norvegicus): 0.95 min.ug/ml/(mg/kg)

SMILES: NCC(=O)N1CCn2c(nc(-c3ccc(F)cc3)c2Nc2ccc(F)c(Cl)c2)C1
- pEC50 (Plasmodium falciparum [1]): 8.40
- pEC50 (Plasmodium falciparum [2]): 8.40

SMILES: C[C@H]1c2nc(-c3ccc(F)cc3)c(Nc3ccc(F)c(Cl)c3)n2CCN1C(=O)CN
- pEC50 (Plasmodium falciparum [1]): 7.54
- pEC50 (Plasmodium falciparum [2]): 7.62

SMILES: C[C@@H]1c2nc(-c3ccc(F)cc3)c(Nc3ccc(F)c(Cl)c3)n2CCN1C(=O)CN
- pEC50 (Plasmodium falciparum [1]): 7.51
- pEC50 (Plasmodium falciparum [2]): 7.54

SMILES: CC(C)[C@H]1c2nc(-c3ccc(F)cc3)c(Nc3ccc(F)c(Cl)c3)n2CCN1C(=O)CN
- pEC50 (Plasmodium falciparum [1]): 6.46
- pEC50 (Plasmodium falciparum [2]): 6.33

SMILES: CC(C)[C@@H]1c2nc(-c3ccc(F)cc3)c(Nc3ccc(F)c(Cl)c3)n2CCN1C(=O)CN
- pEC50 (Plasmodium falciparum [1]): 6.77
- pEC50 (Plasmodium falciparum [2]): 6.69

SMILES: CC1(C)c2nc(-c3ccc(F)cc3)c(Nc3ccc(F)c(Cl)c3)n2CCN1C(=O)CN
- pEC50 (Plasmodium falciparum [1]): 7.57
- pEC50 (Plasmodium falciparum [2]): 7.62

SMILES: Cc1ccc(Nc2c(-c3ccc(F)cc3)nc3n2CCN(C(=O)CN)C3(C)C)cc1
- pEC50 (Plasmodium falciparum [1]): 8.10
- pEC50 (Plasmodium falciparum [2]): 8.22
